A selection: hits, their analogues and other compounds. The true share with any hit is near 6.8%.
ALR H2O2 inh = inhibitors of human ALR sulfhydryl oxidase, primary screen, biochemical, H2O2 detection, HRP-luminol luminescence, single point | purified ALR, DTT oxidation | 290,000 tested, 3.8% active | FAD-linked sulfhydryl oxidase ALR (Homo sapiens), P55789 | AID 485317, 2010 | inhibition, % (test concentration not listed);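 active = mean replicate inhibition above about 79%, with every replicate also reaching it, limit read from the data; inconclusive = only one of the two criteria met; inactive = mean below limit and not every replicate reaching it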
Target sequence (P55789 whole entry, looked up): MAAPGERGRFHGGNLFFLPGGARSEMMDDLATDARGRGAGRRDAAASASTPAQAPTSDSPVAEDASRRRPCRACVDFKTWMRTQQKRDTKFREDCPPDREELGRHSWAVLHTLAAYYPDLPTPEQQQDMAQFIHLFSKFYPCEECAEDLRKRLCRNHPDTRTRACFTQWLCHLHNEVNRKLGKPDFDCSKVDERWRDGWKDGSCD
HCV core dimer = inhibitors of HCV core protein dimerization, primary screen, biochemical, TR-FRET, high-throughput; inhibition, % at 5 µM; TR-FRET GST/Flag-core106 dimerization, 1536-well; 300,000 tested, 0.33% active;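 active = inhibition above the mean of all tested compounds plus 3 SD, set per screening campaign, cut at about 45% in these data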
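Material: GST/Flag-tagged HCV core106 proteins. Incubation: 4 h, 22.5 °C incubation. Read-out basis: inhibition (%) from 671 over 617 nm ratio. Measured by: TR-FRET, excitation 340 nm, emission 617 and 671 nm.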
PHOSPHO1 inh = PubChem AID 1565; recombinant PHOSPHO1, absorbance phosphatase assay; inhibition, % at 13.3 µM; 290,000 tested, 1.1% active; in the data active = inhibition above about 60%
Target sequence (Q8TCT1 whole entry, looked up): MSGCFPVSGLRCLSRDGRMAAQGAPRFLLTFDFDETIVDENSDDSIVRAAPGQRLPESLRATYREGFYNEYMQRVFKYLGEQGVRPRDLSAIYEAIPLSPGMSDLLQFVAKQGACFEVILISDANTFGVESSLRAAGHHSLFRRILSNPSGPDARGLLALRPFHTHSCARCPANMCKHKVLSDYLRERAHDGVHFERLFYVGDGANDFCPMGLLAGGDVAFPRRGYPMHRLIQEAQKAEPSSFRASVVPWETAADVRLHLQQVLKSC
AI-2 QS modul = Vibrio harveyi AI-2 quorum sensing modulators, primary screen, JMH597 strain, luminescence/OD600 ratio; Vibrio harveyi JMH597 AI-2 luminescence/OD600 ratio, 9 h; active compounds read low; strain lacks LuxN and CqsS sensors; 0 = neutral-control median; activity change, % at 7.5 µM; 300,000 tested, 0.4% active; AID 2094, 2009; in the data active = activity change below about -75%, passing the limit was not always enough; inconclusive = no clear call, values can overlap the other calls;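 also: luminescence divided by OD600 gain over 9 h not by final OD600 alone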
HSF1 activator = HSF-1 activators, primary screen, NIH3T3-HGL cells, MG132 stress, luminescence, single point | NIH3T3-HGL HSF-1 luciferase reporter, 8 h; 100% = twice DMSO control signal | 300,000 tested, 1.7% active | activation, % at 9 µM;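 active = mean replicate activation of at least 50% with a set share of replicates each reaching 50%; inconclusive = only one of those two conditions met; inactive = mean below 50% and too few replicates reaching it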
HSF1 inh = HSF1 inhibitors in luciferase reporter cells, primary screen, cell-based, NIH3T3, luminescence. NIH3T3-HGL HSE-luciferase, MG132-induced, luminescence 8 h; active compounds read low. activity change, negative = inhibition, % at 7.5 µM (by protocol). 300,000 tested, 0.77% active. AID 2098, 2009;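 active = more than half of replicate wells show activity change below -50%, luminescence cut by over half; inconclusive = some wells, but at most half, below -50%; inactive = no replicate well below -50%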;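 also: luciferase reports HSF-1 transcriptional activity via heat shock element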
A number is an active result.

For CCc1ccc(N=C2NC(=O)/C(=C/c3cc(Br)c(OCC(=O)O)c(OC)c3)S2)cc1 the results were ALR H2O2 inh 98, HCV core dimer inactive, PHOSPHO1 inh inactive, AI-2 QS modul inactive, HSF1 activator inactive and HSF1 inh inactive.
`COc1ccc(/C=C/c2nc3ccccc3n2Cc2ccccc2OC)cc1` gave ALR H2O2 inh inactive, HCV core dimer inactive, PHOSPHO1 inh inactive, AI-2 QS modul inactive, HSF1 activator 67.7 and HSF1 inh inactive.
Screening O=C(COC(=O)Cn1cnc2ccccc21)Nc1ccc2c(c1)C(=O)c1ccccc1C2=O returned HCV core dimer inactive, PHOSPHO1 inh inactive, AI-2 QS modul inactive, HSF1 activator inactive and HSF1 inh inactive.
`Cc1nn(C(C)C(=O)NCc2ccco2)c(=O)c2nn(-c3ccccc3)c(C)c12` (stereo not drawn) gave ALR H2O2 inh inactive, HCV core dimer inactive, PHOSPHO1 inh inactive, AI-2 QS modul inactive, HSF1 activator inactive and HSF1 inh inactive.
For CC(C)(C)c1cc(C(=O)O)n(Cc2ccc(Cl)cc2Cl)n1 the results were ALR H2O2 inh inactive, HCV core dimer inactive, PHOSPHO1 inh inactive, AI-2 QS modul inactive, HSF1 activator inactive and HSF1 inh inactive.
Screening CN(C)c1ccc(C(=S)N2CCN(Cc3ccccc3)CC2)cc1 returned ALR H2O2 inh inactive, HCV core dimer inactive, PHOSPHO1 inh inactive, AI-2 QS modul inactive, HSF1 activator inactive and HSF1 inh inactive.
For CN(c1ccccc1)c1cc(Br)nc(Br)c1 the results were ALR H2O2 inh inactive, HCV core dimer inactive, AI-2 QS modul inactive, HSF1 activator inactive and HSF1 inh inactive.
`Cc1ccc(S(=O)(=O)C/N=C(/NC(=S)N(c2ccccc2)c2ccccc2)c2ccccc2)cc1` gave ALR H2O2 inh inactive, HCV core dimer inactive, PHOSPHO1 inh 66, AI-2 QS modul inactive, HSF1 activator inactive and HSF1 inh inactive.
CCCCn1c(-c2ccc([N+](=O)[O-])cc2)n[nH]c1=S was read as ALR H2O2 inh inconclusive, HCV core dimer inactive, PHOSPHO1 inh 102, AI-2 QS modul inactive, HSF1 activator inactive and HSF1 inh inactive.
O=C(CCl)N(Cc1cc(=O)[nH]c2ccccc12)c1ccccc1 was read as ALR H2O2 inh 95.5, HCV core dimer inactive, PHOSPHO1 inh inactive, AI-2 QS modul inactive, HSF1 activator inactive and HSF1 inh inactive.
Screening CCN1C(=O)CC(NNC(=O)c2ccccc2)C1=O (stereo not drawn) returned ALR H2O2 inh inactive, HCV core dimer inactive, PHOSPHO1 inh inactive, AI-2 QS modul inactive, HSF1 activator inactive and HSF1 inh inactive.
CC(C)[C@@H](C(=O)NCc1ccco1)N1C(=O)N2CCc3c([nH]c4ccccc34)[C@@]2(C)C1=O was read as HCV core dimer inactive, PHOSPHO1 inh inactive, AI-2 QS modul inactive, HSF1 activator inactive and HSF1 inh inactive.
`COc1ccc2[nH]cc(/C=C/C(=O)c3ccccc3)c2c1` gave ALR H2O2 inh inactive, HCV core dimer inactive, PHOSPHO1 inh inactive, AI-2 QS modul inactive, HSF1 activator 113 and HSF1 inh inactive.
`CCOc1nc(-c2ccc(Cl)cc2Cl)ccc1C#N` gave ALR H2O2 inh inactive, HCV core dimer inactive, PHOSPHO1 inh inactive, AI-2 QS modul inactive, HSF1 activator inactive and HSF1 inh inactive.
CC(=O)c1ccc(Nc2c3c(nc4ccccc24)CCCC3)cc1 was read as ALR H2O2 inh inactive, HCV core dimer inactive, PHOSPHO1 inh inactive, AI-2 QS modul inactive, HSF1 activator 66 and HSF1 inh inactive.
`C=CCn1c(C)cc(C(=O)COC(=O)COc2ccccc2C#N)c1C` gave ALR H2O2 inh inactive, HCV core dimer inactive, PHOSPHO1 inh inactive, AI-2 QS modul inactive, HSF1 activator inactive and HSF1 inh inactive.
COc1ccccc1/C=C/C1=NC(=C\C=C/c2ccccc2)/C(=O)O1 was read as ALR H2O2 inh inactive, HCV core dimer inactive, PHOSPHO1 inh inactive, AI-2 QS modul inactive, HSF1 activator 171 and HSF1 inh inactive.
NS(=O)(=O)c1ccc(N/C=C\C(=O)c2ccc(F)cc2)cc1 was read as ALR H2O2 inh inactive, HCV core dimer inactive, PHOSPHO1 inh inactive, AI-2 QS modul inactive, HSF1 activator 73.7 and HSF1 inh inactive.
`Cc1cc(C)n2nc(SCC(=O)Nc3ccc(O)cc3)nc2n1` gave ALR H2O2 inh 99, HCV core dimer inactive, PHOSPHO1 inh inactive, AI-2 QS modul inactive, HSF1 activator inactive and HSF1 inh inactive.
Screening COc1cc(/C=C(/C#N)c2nc3ccccc3[nH]2)ccc1OC(=O)c1ccco1 returned ALR H2O2 inh inactive, HCV core dimer inactive, PHOSPHO1 inh inactive, AI-2 QS modul inactive, HSF1 activator inactive and HSF1 inh inactive.
`Cn1c(CN2CCN(C(=O)c3ccc(F)cc3)CC2)nc2cc([N+](=O)[O-])ccc21` gave ALR H2O2 inh inactive, HCV core dimer inactive, PHOSPHO1 inh inactive, AI-2 QS modul inactive, HSF1 activator inconclusive and HSF1 inh inactive.
For O=C(CCS(=O)(=O)c1ccccc1)N(CCCN1CCOCC1)c1nc2ccc(F)cc2s1 the results were ALR H2O2 inh inactive, HCV core dimer inactive, AI-2 QS modul inactive, HSF1 activator 146.8 and HSF1 inh inactive.
Screening Cn1cc(Cl)c(C(=O)Nc2cnn(Cc3ccc(F)cc3)c2)n1 returned ALR H2O2 inh inactive, HCV core dimer inactive, PHOSPHO1 inh inactive, AI-2 QS modul -81, HSF1 activator inactive and HSF1 inh inactive.
For CSCC[C@H](NC(=O)N1CCn2c1nc1ccccc12)C(=O)N1CCCCC1 the results were ALR H2O2 inh 98, HCV core dimer inactive, PHOSPHO1 inh inactive, AI-2 QS modul inactive, HSF1 activator inactive and HSF1 inh inactive.
`O=C(CCCc1ccccc1)NC12CC3CC(CC(C3)C1)C2` gave ALR H2O2 inh inactive, HCV core dimer inactive, PHOSPHO1 inh inactive, AI-2 QS modul inactive, HSF1 activator 69 and HSF1 inh inactive.
Screening O=C1NN(c2ccccc2)C(=O)/C1=C/c1coc2ccccc2c1=O returned ALR H2O2 inh 97, HCV core dimer inactive, PHOSPHO1 inh inactive, AI-2 QS modul inactive, HSF1 activator inactive and HSF1 inh inactive.
For CCOC(=O)c1c(N)sc(C(=O)N2CCCC(C(N)=O)C2)c1C (stereo not drawn) the results were ALR H2O2 inh inactive, HCV core dimer inactive, AI-2 QS modul inactive, HSF1 activator inactive and HSF1 inh inactive.
For CCN(CC)CCNC(=O)CS(=O)Cc1nc(-c2ccc(Cl)cc2)oc1C (stereo not drawn) the results were ALR H2O2 inh 99, HCV core dimer inactive, PHOSPHO1 inh inactive, AI-2 QS modul inactive, HSF1 activator inactive and HSF1 inh inactive.
For COc1ccc(/C=C/C(=O)NC(=S)NCc2ccccc2)cc1OC the results were ALR H2O2 inh inactive, HCV core dimer inactive, PHOSPHO1 inh inactive, AI-2 QS modul inactive, HSF1 activator 67 and HSF1 inh inactive.
For Cc1ccc(NC(=O)C2CCCCC2)c(O)c1 the results were ALR H2O2 inh inactive, HCV core dimer inactive, PHOSPHO1 inh inactive, AI-2 QS modul inactive, HSF1 activator inactive and HSF1 inh inactive.
